Measurements as given in ChEMBL document CHEMBL4732185, “Synthesis, biological evaluation and structure-activity relationship of novel dichloroacetophenones targeting pyruvate dehydrogenase kinases with potent anticancer activity” (Eur J Med Chem, 2021).
Active and inactive are the calls of the source. No cut-off for these calls is given here.

Key:
[1] = system: A549; experiment: Antiproliferative activity against human A549 cells assessed as growth inhibition at 10 uM after 72 hrs by MTT assay relative to control; type: functional; details: read-out: GI
How it was run: (§1)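 Single-concentration MTT screen on MCF-7 and A549 cells grown in DMEM + 10% FBS. Cells at 3000–6000/well, cultured overnight, then given compound in buffer with 1% DMSO for 72 h. MTT (0.5 mg/mL) added for 4 h, formazan dissolved in DMSO, A570 read. Percent inhibition reported as the average ± S.D. of three independent measurements.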

[2] = system: A549; experiment: Antiproliferative activity against human A549 cells assessed as growth inhibition at 1 uM after 72 hrs by MTT assay relative to control; type: functional; details: read-out: GI; how it was run: as §1
[3] = system: SH-SY5Y; experiment: Antiproliferative activity against human SHSY-5Y cells assessed as growth inhibition after 72 hrs by MTT assay; type: functional, cell-based; details: Homo sapiens, SH-SY5Y, 72 h; read-out: IC50
How it was run: (§2)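 MTT viability assay. Cancer lines seeded at 3000–6000 cells/well and L02 at 7000 cells/well, cultured overnight, then exposed to a full dose range for 72 h. MTT (0.5 mg/mL) added for 4 h, supernatant removed, formazan dissolved in DMSO, absorbance read at 570 nm. IC50 taken as the mean of three independent experiments. Cells grown in DMEM + 10% FBS, 37 °C, 5% CO2.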

[4] = system: PC-3; experiment: Antiproliferative activity against human PC3 cells assessed as growth inhibition after 72 hrs by MTT assay; type: functional, cell-based; details: Homo sapiens, PC-3, 72 h; read-out: IC50; how it was run: as §2
[5] = Inhibition of PDK (unknown origin) using RYHGHSMSDP as substrate after 30 mins by Kinase-Glo luminescent assay; set-up: species or system Homo sapiens
[6] = target: [Pyruvate dehydrogenase (acetyl-transferring)] kinase isozyme 3, mitochondrial (Homo sapiens, UniProt Q15120); experiment: Binding affinity to PDK3 (unknown origin) by isothermal titration calorimetry
Sequence of [Pyruvate dehydrogenase (acetyl-transferring)] kinase isozyme 3, mitochondrial (Q15120 whole entry): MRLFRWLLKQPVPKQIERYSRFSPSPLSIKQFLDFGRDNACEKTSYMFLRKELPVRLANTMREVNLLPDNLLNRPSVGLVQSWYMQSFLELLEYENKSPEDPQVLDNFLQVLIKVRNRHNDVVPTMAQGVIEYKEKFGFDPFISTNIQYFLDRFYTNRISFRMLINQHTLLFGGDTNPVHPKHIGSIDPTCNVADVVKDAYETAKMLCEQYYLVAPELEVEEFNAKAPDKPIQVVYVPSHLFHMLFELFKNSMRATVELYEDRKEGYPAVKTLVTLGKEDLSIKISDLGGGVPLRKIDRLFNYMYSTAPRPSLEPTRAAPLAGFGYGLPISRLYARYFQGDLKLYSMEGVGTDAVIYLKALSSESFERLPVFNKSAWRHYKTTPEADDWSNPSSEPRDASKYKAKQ
How it was run: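 Isothermal titration calorimetry at 25 °C. Compound dissolved in DMSO, diluted to 100 µM in buffer and placed in the titration syringe; 250 µL of PDK protein solution in the reaction cell. Titrant added in 2.5 µL increments per injection.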

[7] = system: A-375; experiment: Induction of apoptosis in human A375 cells assessed as early apoptotic cells at 1 uM after 36 hrs by annexinV-FITC/propidium iodide staining based flow cytometric analysis (reference value: 3.2%); type: functional
[8] = system: A-375; experiment: Induction of apoptosis in human A375 cells assessed as late apoptotic cells at 2.5 uM after 36 hrs by annexinV-FITC/propidium iodide staining based flow cytometric analysis (reference value: 1.02%); type: functional
[9] = system: A-375; experiment: Induction of apoptosis in human A375 cells assessed as early apoptotic cells at 5 uM after 36 hrs by annexinV-FITC/propidium iodide staining based flow cytometric analysis (reference value: 3.2%); type: functional
[10] = system: A-375; experiment: Induction of apoptosis in human A375 cells assessed as late apoptotic cells at 5 uM after 36 hrs by annexinV-FITC/propidium iodide staining based flow cytometric analysis (reference value: 1.02%); type: functional
[11] = system: A-375; experiment: Induction of apoptosis in human A375 cells assessed as viable cells at 5 uM after 12 hrs by annexinV-FITC/propidium iodide staining based flow cytometric analysis (reference value: 97.94%); type: functional; details: read-out: Activity
[12] = system: A-375; experiment: Induction of apoptosis in human A375 cells assessed as viable cells at 5 uM after 24 hrs by annexinV-FITC/propidium iodide staining based flow cytometric analysis (Rvb= 97.94%); type: functional; details: read-out: Activity
[13] = system: A-375; experiment: Induction of apoptosis in human A375 cells assessed as late apoptotic cells at 5 uM after 24 hrs by annexinV-FITC/propidium iodide staining based flow cytometric analysis (reference value: 0.63%); type: functional
[14] = system: A-375; experiment: Induction of apoptosis in human A375 cells assessed as necrotic cells at 5 uM after 24 hrs by annexinV-FITC/propidium iodide staining based flow cytometric analysis (reference value: 0.56%); type: functional
[15] = system: A-375; experiment: Induction of cell cycle arrest in human A375 cells assessed as accumulation at G1 phase at 1 uM after 24 hrs by propidium iodide staining based flow cytometric analysis (reference value: 52.65%); type: functional
[16] = system: A-375; experiment: Induction of cell cycle arrest in human A375 cells assessed as accumulation at G2 phase at 1 uM after 24 hrs by propidium iodide staining based flow cytometric analysis (reference value: 10.02%); type: functional
[17] = system: A-375; experiment: Induction of cell cycle arrest in human A375 cells assessed as accumulation at S phase at 2.5 uM after 24 hrs by propidium iodide staining based flow cytometric analysis (reference value: 37.33%); type: functional
[18] = system: A-375; experiment: Induction of cell cycle arrest in human A375 cells assessed as accumulation at G2 phase at 2.5 uM after 24 hrs by propidium iodide staining based flow cytometric analysis (reference value: 10.02%); type: functional
[19] = system: A-375; experiment: Induction of cell cycle arrest in human A375 cells assessed as accumulation at G1 phase at 5 uM after 24 hrs by propidium iodide staining based flow cytometric analysis (reference value: 52.65%); type: functional
[20] = system: A-375; experiment: Induction of cell cycle arrest in human A375 cells assessed as accumulation at S phase at 5 uM after 24 hrs by propidium iodide staining based flow cytometric analysis (reference value: 37.33%); type: functional
[21] = system: A-375; experiment: Induction of cell cycle arrest in human A375 cells assessed as accumulation at G1 phase after 24 hrs by propidium iodide staining based flow cytometric analysis; type: functional; details: dose 1-5 µM
[22] = system: A-375; experiment: Inhibition of PDK in human A375 cells assessed as reduction in phosphorylation of PDC E1alpha at ser293 residues at 2.5 to 5 uM after 24 hrs by Western blot analysis; type: cell-based; details: dose 2.5-5 µM
How it was run: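 A375 cells in 6-well plates, treated 24 h. Lysed 15 min and spun 12000 rpm at 4 °C for 15 min. Protein equalized by BCA and denatured in SDS buffer at 100 °C for 8 min. Run on SDS-PAGE, transferred to nitrocellulose, blocked in 5% milk 2 h, primary antibody overnight, HRP anti-rabbit IgG 2 h, ECL detection.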

[23] = system: A-375; experiment: Inhibition of PDK in human A375 cells assessed as reduction lactate formation at 2.5 to 5 uM after 4 hrs by Nova Bio-profile Flex analyzer; type: cell-based; details: dose 2.5-5 µM
How it was run: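 A375 cells seeded at 2.5 × 10⁵/well in 24-well plates and cultured overnight. Treated 4 h at 37 °C. Medium collected and centrifuged 4 min at 12000 rpm for lactate determination.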

[24] = system: A-375; experiment: Antitumour activity against human A375 cells xenografted with mouse assessed as tumour growth inhibition at 5 mg/kg, im administered once per three days for 21 days; type: functional, organism-based; details: time 21.0 day
How it was run: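 Xenograft model. A375 cells harvested at 80% confluence with trypsin/EDTA, resuspended in serum-free DMEM and injected subcutaneously into the right flank of mice. Once tumours were visible (about 7 days), mice were randomised to vehicle or 5 mg/kg groups, n = 4, dosed by intramuscular injection once every three days. Tumour growth and body weight followed; tumours harvested and weighed at 21 days.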

[25] = Toxicity in mouse xenografted with human A375 cells assessed as reduction in body weight at 5 mg/kg, im administered once per three days for 21 days; type: organism-based; details: in vivo, 504 h, time 21 day
How it was run: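 A375 cells at 80% confluence harvested with trypsin/EDTA, resuspended in serum-free DMEM, and injected subcutaneously into the right flank. Tumours visible at 7 days. Mice randomized to vehicle or 5 mg/kg (n = 4/group), dosed intramuscularly once every three days. Body weight followed over 21 days.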

CC(C)(CO)c1ccc(Nc2ccc(C(=O)C(Cl)Cl)cc2[N+](=O)[O-])cc1
inhibition of growth at 10 µM [1]: 98.6% | inhibition of growth at 1 µM [2]: 29.4% | IC50 [3]: 1700 nM | IC50 [4]: 3800 nM | EC50 [5]: 90 nM | Kd [6]: 7800 nM | Activity [7]: 6.64% | Activity [8]: 22.3% | Activity [9]: 6.52% | Activity [10]: 38.81% | viability at 5 µM [11]: 82.8% | viability at 5 µM [12]: 70.9% | Activity [13]: 19.11% | Activity [14]: 3.56% | Activity [15]: 55.72% | Activity [16]: 9.64% | Activity [17]: 30.75% | Activity [18]: 8.5% | Activity [19]: 66.86% | Activity [20]: 27.43% | Activity [21]: Dose-dependent effect | inhibition [22]: Active | inhibition [23]: Active | Activity [24]: Active | Activity [25]: Non-Toxic
